Experimental data reported in ChEMBL document CHEMBL3352584, “Novel DNA gyrase inhibiting spiropyrimidinetriones with a benzisoxazole scaffold: SAR and in vivo characterization” (J Med Chem, 2014).
≈ marks a conversion by molar mass, not a printed value.

Assays:
[1] = tested on: Rattus norvegicus; experiment: Toxicity in Wistar Hannover rat at 1000 mg/kg, po administered as single dose; format: organism-based; design: dose 1000 mg/kg, route oral; conditions: in vivo
In short: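 Single-dose oral phase in groups of three male Wistar Hannover rats, at doses up to 1000 mg/kg. Vehicle was 0.2 M meglumine/20% hydroxypropyl-β-cyclodextrin.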

[2] = tested on: Haemophilus influenzae; experiment: Antimicrobial activity against Haemophilus influenzae by broth microdilution method; format: functional
In short: (§1)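 Broth microdilution following CLSI guidelines. Values under 12.5 μM are averages of three or more replicates.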

[3] = tested on: Staphylococcus aureus; experiment: Inhibition of RNA synthesis in methicillin-sensitive Staphylococcus aureus by [3H]-uridine incorporation assay; format: functional, organism-based
[4] = tested on: Rattus norvegicus; experiment: fCmax in Wistar Hannover rat at 500 mg/kg, po dosed once daily for 14 days measured on day 14; format: ADME, organism-based; design: dose 500 mg/kg, route oral; conditions: in vivo, 336 h
[5] = tested on: Rattus norvegicus; experiment: Toxicity in Wistar Hannover rat at 250 to 500 mg/kg, po administered once daily for 14 days; format: organism-based; design: dose 250-500 mg/kg, route oral; conditions: in vivo, 336 h
In short: (§2)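 Repeat-dose oral study in Wistar Hannover rats, three males and three females per group, dosed once daily for 14 days at 0, 250, 500 or 750 mg/kg/day and necropsied on day 15. Endpoints were clinical signs, body weight, food intake, temperature, hematology, plasma chemistry, toxicokinetics, and gross and microscopic pathology.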

[6] = tested on: Rattus norvegicus; experiment: fAUC in Wistar Hannover rat at 500 mg/kg, po dosed once daily for 14 days measured on day 14; format: ADME, organism-based; design: dose 500 mg/kg, route oral; conditions: in vivo, 336 h
[7] = tested on: Staphylococcus aureus; experiment: Antimicrobial activity against wild-type Staphylococcus aureus 516 by broth microdilution method; format: functional; in short: as §1
[8] = target: DNA topoisomerase 2-alpha (Homo sapiens, UniProt P11388); experiment: Inhibition of human topoisomerase 2alpha
[9] = tested on: Staphylococcus aureus; experiment: Antimicrobial activity against methicillin-sensitive Staphylococcus aureus ARC516 infected in immunosupressed mouse administered as single ip dose starting 2 hrs after infection; format: functional, organism-based
[10] = Solubility of the compound; format: physicochemical
[11] = Clearance in rat at 3 mg/kg, iv or at 10 mg/kg, po by LC-MS/MS method; format: ADME, organism-based; conditions: in vivo
In short: (§3)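 Male mice (CD-1) or male Wistar Hannover rats, three per experiment, given a 15 min iv infusion at 3 mg/kg or oral dosing at 10 mg/kg. Vehicle was DMA:TEG:saline 40/40/20 for mice and meglumine/cyclodextrin for rats. Serial jugular blood was taken over 0–24 h, plasma analysed by LC-MS/MS, and a noncompartmental analysis used. Mean values are given.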

[12] = Clearance in mouse at 3 mg/kg, iv or at 10 mg/kg, po by LC-MS/MS method; format: ADME, organism-based; conditions: in vivo; in short: as §3
[13] = tested on: Staphylococcus aureus; experiment: Antimicrobial activity against Staphylococcus aureus 2792 harboring wild-type GyrA and GyrB R144A mutant by broth microdilution method; format: functional
[14] = tested on: Staphylococcus aureus; experiment: Antimicrobial activity against methicillin-sensitive Staphylococcus aureus ARC516 infected in immunosupressed mouse assessed as reduction in CFU at AUC of 120 ug.hr/mL compound administered as single ip dose starting 2 hrs after infection relative to untreated control; format: functional
In short: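 Mice were made neutropenic with IP cyclophosphamide, 150 mg/kg at day −4 and 100 mg/kg at day −1. CD-1 thighs were then infected with mid-log S. aureus ARC516 (target 5 × 10⁵ CFU). Groups of five received IP compound in DMA:TEG:saline 40/40/20%, starting 2 h post-infection, alongside vehicle controls. At 24 h after treatment start, thigh homogenates were plated on tryptic soy agar (37 °C, overnight) for CFU/g.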

[15] = tested on: Staphylococcus aureus; experiment: Antimicrobial activity against methicillin-resistant and quinolone-resistant Staphylococcus aureus by broth microdilution method; format: functional; in short: as §1
[16] = tested on: Staphylococcus aureus; experiment: Inhibition of cell wall biosynthesis in methicillin-sensitive Staphylococcus aureus by [14C]-N-acetylglucosamine incorporation assay; format: functional, organism-based
[17] = Fraction unbound in rat plasma at 10 uM after 16 hrs by LC-MS/MS analysis; format: ADME, cell-free
In short: (§4)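 Compound at 10 μM in human, rat or mouse plasma, equilibrium dialysis against buffer at 37 °C for 16 h. Buffer and plasma concentrations measured by LC-MS/MS, and the free fraction taken from their ratio.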

[18] = Cmax in Wistar Hannover rat at 750 mg/kg, po dosed once daily for 14 days measured on day 14; format: ADME, organism-based; design: dose 750 mg/kg, route oral; conditions: in vivo
In short: (§5)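 Wistar Hannover rats, 2 males and 2 females per dose, dosed orally once daily for 14 days at 250, 500 or 750 mg/kg/day. Vehicle was 0.2 M meglumine/20% hydroxypropyl-β-cyclodextrin. Blood was sampled on day 14 and exposure measured in blood. Animals were killed after sampling without necropsy.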

[19] = tested on: Escherichia coli; experiment: Antimicrobial activity against tolC-deficient Escherichia coli by broth microdilution method; format: functional; in short: as §1
[20] = Bioavailability in mouse at 3 mg/kg, iv or at 10 mg/kg, po by LC-MS/MS method; format: ADME, organism-based; conditions: in vivo; in short: as §3
[21] = Cmax in Wistar Hannover rat at 250 mg/kg, po dosed once daily for 14 days measured on day 14; format: ADME, organism-based; design: dose 250 mg/kg, route oral; conditions: in vivo; in short: as §5
[22] = tested on: Staphylococcus aureus; experiment: Antimicrobial activity against methicillin-sensitive Staphylococcus aureus ARC516 infected in immunocompetant mouse administered as single ip dose starting 2 hrs after infection; format: functional, organism-based
[23] = tested on: Escherichia coli; experiment: Antimicrobial activity against Escherichia coli by broth microdilution method; format: functional; in short: as §1
[24] = tested on: Staphylococcus aureus; experiment: Antimicrobial activity against methicillin-sensitive Staphylococcus aureus ARC516 infected in immunocompetant mouse assessed as reduction in CFU at AUC of 70 ug.hr/mL compound administered as single ip dose starting 2 hrs after infection relative to untreated control; format: functional
In short: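 CD-1 mouse thighs were infected with mid-log S. aureus ARC516 at a target inoculum of 5 × 10⁵ CFU. Groups of five received IP compound in DMA:TEG:saline 40/40/20%, starting 2 h post-infection; a vehicle group served as control. Mice were killed 24 h after treatment start, and thigh homogenates were plated on tryptic soy agar (37 °C, overnight) for CFU/g. Free exposure was corrected for mouse plasma protein binding.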

[25] = AUC in Wistar Hannover rat at 750 mg/kg, po dosed once daily for 14 days measured on day 14; format: ADME, organism-based; design: dose 750 mg/kg, route oral; conditions: plasma; in short: as §5
[26] = tested on: Streptococcus pneumoniae; experiment: Antimicrobial activity against Streptococcus pneumoniae by broth microdilution method; format: functional; in short: as §1
[27] = tested on: Streptococcus pneumoniae; experiment: Antimicrobial activity against wild-type Streptococcus pneumoniae 548 by broth microdilution method; format: functional; in short: as §1
[28] = tested on: Streptococcus pneumoniae; experiment: Antimicrobial activity against Streptococcus pneumoniae 2485 harboring GyrA S81F mutant, GyrB D160E/T329A mutant and ParC S79F mutant by broth microdilution method; format: functional
[29] = Toxicity in po dosed Wistar Hannover rat administered administered once daily for 14 days; format: organism-based; conditions: in vivo; in short: as §2
[30] = Fraction unbound in mouse plasma at 10 uM after 16 hrs by LC-MS/MS analysis; format: ADME, cell-free; in short: as §4
[31] = tested on: Streptococcus pyogenes; experiment: Antimicrobial activity against Streptococcus pyogenes by broth microdilution method; format: functional; in short: as §1
[32] = Fraction unbound in human plasma at 10 uM after 16 hrs by LC-MS/MS analysis; format: ADME, cell-free; in short: as §4
[33] = Bioavailability in rat at 3 mg/kg, iv or at 10 mg/kg, po by LC-MS/MS method; format: ADME, organism-based; conditions: in vivo; in short: as §3
[34] = Cmax in Wistar Hannover rat at 500 mg/kg, po dosed once daily for 14 days measured on day 14; format: ADME, organism-based; design: dose 500 mg/kg, route oral; conditions: in vivo; in short: as §5
[35] = tested on: Staphylococcus aureus; experiment: Antimicrobial activity against methicillin-sensitive Staphylococcus aureus by broth microdilution method in presence of 50% human serum; format: functional
In short: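 CLSI broth microdilution against methicillin-sensitive S. aureus, run with 50% human serum added to the medium to reflect plasma protein binding. Values under 12.5 μM are averages of three or more replicates.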

Chain of DNA topoisomerase 2-alpha (P11388 whole entry): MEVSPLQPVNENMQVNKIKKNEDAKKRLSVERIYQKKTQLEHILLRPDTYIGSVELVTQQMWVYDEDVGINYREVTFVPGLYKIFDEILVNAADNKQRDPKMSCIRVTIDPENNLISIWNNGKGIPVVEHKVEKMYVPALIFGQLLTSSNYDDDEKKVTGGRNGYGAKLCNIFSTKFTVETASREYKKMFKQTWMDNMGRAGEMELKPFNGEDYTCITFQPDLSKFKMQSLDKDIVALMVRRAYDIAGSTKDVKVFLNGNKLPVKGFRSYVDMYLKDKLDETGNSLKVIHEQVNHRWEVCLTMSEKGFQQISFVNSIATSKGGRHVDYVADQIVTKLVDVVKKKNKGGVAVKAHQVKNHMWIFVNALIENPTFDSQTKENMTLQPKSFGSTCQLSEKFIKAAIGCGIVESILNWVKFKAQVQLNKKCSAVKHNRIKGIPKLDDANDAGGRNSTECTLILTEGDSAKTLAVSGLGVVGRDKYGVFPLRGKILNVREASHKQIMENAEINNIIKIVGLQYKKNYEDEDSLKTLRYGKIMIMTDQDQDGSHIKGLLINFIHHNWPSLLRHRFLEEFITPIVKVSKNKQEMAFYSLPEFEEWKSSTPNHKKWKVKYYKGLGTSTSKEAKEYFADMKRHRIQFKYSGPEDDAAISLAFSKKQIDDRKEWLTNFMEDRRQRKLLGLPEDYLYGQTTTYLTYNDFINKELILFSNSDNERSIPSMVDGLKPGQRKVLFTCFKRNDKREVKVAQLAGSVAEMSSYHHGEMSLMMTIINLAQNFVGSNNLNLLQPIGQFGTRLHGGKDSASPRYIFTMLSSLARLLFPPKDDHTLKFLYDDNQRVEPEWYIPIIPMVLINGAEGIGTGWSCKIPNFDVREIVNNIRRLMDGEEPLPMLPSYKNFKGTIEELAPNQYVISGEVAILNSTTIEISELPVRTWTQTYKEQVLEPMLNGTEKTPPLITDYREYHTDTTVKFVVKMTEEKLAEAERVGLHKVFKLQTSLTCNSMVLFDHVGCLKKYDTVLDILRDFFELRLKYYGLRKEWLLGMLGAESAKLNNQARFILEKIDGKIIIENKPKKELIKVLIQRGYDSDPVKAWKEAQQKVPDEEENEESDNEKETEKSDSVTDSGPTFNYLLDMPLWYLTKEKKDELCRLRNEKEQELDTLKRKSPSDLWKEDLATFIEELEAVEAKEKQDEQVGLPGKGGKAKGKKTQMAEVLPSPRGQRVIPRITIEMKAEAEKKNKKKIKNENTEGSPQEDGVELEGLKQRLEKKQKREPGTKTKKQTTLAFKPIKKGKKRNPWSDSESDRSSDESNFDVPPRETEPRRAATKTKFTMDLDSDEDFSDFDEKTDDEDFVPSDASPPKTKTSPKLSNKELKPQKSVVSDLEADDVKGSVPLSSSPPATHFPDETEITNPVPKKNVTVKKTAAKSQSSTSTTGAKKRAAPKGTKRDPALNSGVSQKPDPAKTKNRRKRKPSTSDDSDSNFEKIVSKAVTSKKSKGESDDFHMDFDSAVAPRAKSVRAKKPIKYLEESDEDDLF

Cc1noc2c(F)c3c(cc12)CC1(C(=O)NC(=O)NC1=O)[C@H]1[C@H](C)O[C@H](C)CN31
Activity [1]: Toxic | MIC [2]: 1 µM (≈ 0.402 µg/mL) | IC50 [3]: 5 µg/mL (≈ 12.4 µM) | fCmax [4]: 70 µmol/L | Activity [5]: Non-toxic | fAUC [6]: 700 µM·h | MIC [7]: 0.5 µg/mL (≈ 1.24 µM) | IC50 [8]: 50 µM | Activity [9]: Dose-dependent effect | solubility [10]: > 1000 µM | clearance [11]: 32 mL/min/kg | clearance [12]: 38 mL/min/kg | MIC [13]: 0.5 µg/mL (≈ 1.24 µM) | fold change (FC) [14]: 3 | MIC [15]: 2 µM (≈ 0.805 µg/mL) | IC50 [16]: 8 µg/mL (≈ 19.9 µM) | fraction unbound at 16 h, 10 µM [17]: 0.16 | Cmax [18]: 487 µM | MIC [19]: ≤ 0.2 µM | bioavailability [20]: 58% | Cmax [21]: 290 µM | Activity [22]: Dose-dependent effect | MIC [23]: 45 µM (≈ 18.1 µg/mL) | fold change (FC) [24]: 3 | AUC at 336 h [25]: 4600 µM·h | MIC [26]: 8.8 µM (≈ 3.54 µg/mL) | MIC [27]: 4 µg/mL (≈ 9.94 µM) | MIC [28]: 2 µg/mL (≈ 4.97 µM) | NOAEL at 336 h [29]: 500 mg/kg | fraction unbound at 16 h, 10 µM [30]: 0.19 | MIC [31]: 6.2 µM (≈ 2.49 µg/mL) | fraction unbound at 16 h, 10 µM [32]: 0.094 | bioavailability [33]: 71% | Cmax [34]: 440 µM | MIC [35]: 3.1 µM
